Experimental data taken from article PMC3589724 (Scientific Reports, 2013).
Like-named read-outs stand apart in the source and are kept apart here.

Key:
Ca^2+/CaM = experiment: ITC binding to Ca^2+/CaM; conditions: buffer B (20 mM HEPES pH 8.0, 100 mM NaCl, 10 mM CaCl2), 24°C, single-site fitting model
How it was run: (§1)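 CaM (His6-tagged, E. coli-expressed; mutants made by inverse PCR) is injected into full-length wild-type or point-mutant Nm/Ng, or into synthetic IQ peptides (Nm 34–57, Ng 27–50). Apo and mutant CaM are in buffer A; Ca2+/CaM is in buffer B. Samples are degassed. VP-ITC or iTC200, 24°C, 10 (or 2) μl injections at 5 (or 2) min intervals. Buffer-titration dilution heats are subtracted, and a single-site fit gives Ka.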

apoCaM = experiment: ITC binding to apo CaM; conditions: for Association constant Ka: apoCaM, buffer A (20 mM Imidazole pH 8.0, 100 mM NaCl, 2 mM EGTA), 24°C, single-site fitting model
How it was run: as §1

CaM = conditions: in vivo CaM binding, cited from earlier work
CaMWT = experiment: ITC binding to wild-type CaM; conditions: point mutants of Nm/Ng
How it was run: as §1

[1] = test system: synaptic transmission, CA1 hippocampal synapses; conditions: cited from earlier work
[2] = Ser36-phosphorylated; cited from earlier work
CaME85A/F142A = experiment: ITC binding to CaM double mutant E85A/F142A; conditions: buffer A (20 mM Imidazole pH 8.0, 100 mM NaCl, 2 mM EGTA), 24°C
How it was run: as §1

Association constant Ka (Ca^2+/CaM) | Association constant Ka (apoCaM) | Substance | Ng-CaM binding (CaM) | other results
1.6 10^6 M^−1 | 25 10^6 M^−1 | NmIQ: synthetic wild-type IQ motif peptide of Nm, aa34–57 |  | 
 |  | Ser36Asp (S36D): Ng point mutant Ser36Asp (literature) | reduce Ng-CaM binding | 
0.3 10^6 M^−1 | 2.3 10^6 M^−1 | NgIQ: synthetic wild-type IQ motif peptide of Ng, aa27–50 (NAAAAKIQASFRGHMARKKIKSGE) |  | 
 |  | NgR38A: full-length Ng point mutant Arg38Ala; GFP-tagged in the electrophysiology experiments |  | binding to apo CaM (in words) (apoCaM; mutant Ng): does not bind to the apo CaM; binding to CaM (in words) (CaMWT): completely abolish
 |  | Ser36-phosphorylated Ng: Ng phosphorylated at Ser36 by PKC [reference compound] |  | synaptic strength ([1]; Ser36-phosphorylated): unable to enhance synaptic strength; binding to CaM and phosphatidic acid [2]: unable to bind CaM and phosphatidic acid
 |  | Ile33Gln (I33Q): Ng point mutant Ile33Gln (literature) | completely inhibits the binding | 
 |  | Arg38Gln (R38Q): Ng point mutant Arg38Gln (literature) | reduce Ng-CaM binding | Ng-CaM binding (CaM; listed as Arg38Gln): reduce the binding strength
0.52 10^6 M^−1 | 7.9 10^6 M^−1 | neuromodulin [NmWT] |  | Association constant Ka (CaME85A/F142A): 0.46 10^6 M^−1
0.96 10^6 M^−1 | 23 10^6 M^−1 | neurogranin [NgWT] |  | synaptic transmission / strength ([1]; overexpression, listed as wild-type Ng): potentiates synaptic transmission; synaptic strength ([1]; through interaction with CaM): enhances synaptic strength; affinity to apo CaM relative to Ca^2+/CaM (apoCaM; in words): higher affinity than that to Ca^2+/CaM
